Source: publication PMC11567926 (Current Research in Food Science, 2024)
Residues, ends and D or L forms follow the SMILES beside them.

Experiments:
DPP-IV [1] = molecular target: T1, DPP-IV (Homo sapiens, UniProt P27487); experiment: in vitro DPP-IV inhibitory activity; assay type: biochemical; settings: synthesized peptides, in vitro enzyme assay
How it was run: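 Human DPP-IV (0.1 U/mL) and Gly-Pro-p-nitroanilide (2 mmol/L) solutions made in 100 mmol/L Tris-HCl, pH 8.0. Substrate and sample preincubated 10 min at 37 °C under subdued light. Enzyme then added and incubated 1 h at 37 °C. Stopped with 1 mol/L sodium acetate, pH 4.0, and absorbance read at 405 nm. Inhibition calculated from sample, sample-blank, control and blank absorbances.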

Caco-2 cells [2] = experiment: Caco-2 cell viability, MTT colorimetric assay; assay type: cell-based, human; settings: 8 mM peptide, 4 h
How it was run: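 Caco-2 cells grown in DMEM with 10% FBS and 1% penicillin-streptomycin at 37 °C, 5% CO2. Seeded at 5 × 10^4 cells/well and incubated 24 h. Medium replaced with peptide at 0.5, 1, 2, 4 or 8 mM for 4 h, 6 replicates per sample. MTT solution (5 mg/mL) added for 4 h, formazan dissolved in DMSO with ~15 min shaking, OD read at 490 nm.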

Caco-2 cell monolayer = Caco-2 cell monolayer transmembrane transport; assay type: in vitro ADME, human; settings: 4 mM, 120 min
How it was run: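 Caco-2 cells seeded at 2 × 10^5 cells/mL on the apical side of 0.4 μm-pore Transwells and cultured 21 days to a differentiated monolayer; TEER over 350 Ω cm2 required. Both sides washed twice and equilibrated 30 min in HBSS. Peptide added apically, HBSS basolaterally, 120 min in incubator. AP and BL liquids analysed by RP-HPLC (1 mL/min, 30 °C column, 220 nm).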

DPP-IV [3] = molecular target: T1, DPP-IV; experiment: cell-based
Caco-2 cells [4] = settings: 4 mM; ref Mu et al., 2024; cited from earlier work
glucose metabolism = settings: 300 mg/kg, OGTT normal rats; ref Uenishi et al. (2012); cited from earlier work

T1 sequence (P27487 whole entry): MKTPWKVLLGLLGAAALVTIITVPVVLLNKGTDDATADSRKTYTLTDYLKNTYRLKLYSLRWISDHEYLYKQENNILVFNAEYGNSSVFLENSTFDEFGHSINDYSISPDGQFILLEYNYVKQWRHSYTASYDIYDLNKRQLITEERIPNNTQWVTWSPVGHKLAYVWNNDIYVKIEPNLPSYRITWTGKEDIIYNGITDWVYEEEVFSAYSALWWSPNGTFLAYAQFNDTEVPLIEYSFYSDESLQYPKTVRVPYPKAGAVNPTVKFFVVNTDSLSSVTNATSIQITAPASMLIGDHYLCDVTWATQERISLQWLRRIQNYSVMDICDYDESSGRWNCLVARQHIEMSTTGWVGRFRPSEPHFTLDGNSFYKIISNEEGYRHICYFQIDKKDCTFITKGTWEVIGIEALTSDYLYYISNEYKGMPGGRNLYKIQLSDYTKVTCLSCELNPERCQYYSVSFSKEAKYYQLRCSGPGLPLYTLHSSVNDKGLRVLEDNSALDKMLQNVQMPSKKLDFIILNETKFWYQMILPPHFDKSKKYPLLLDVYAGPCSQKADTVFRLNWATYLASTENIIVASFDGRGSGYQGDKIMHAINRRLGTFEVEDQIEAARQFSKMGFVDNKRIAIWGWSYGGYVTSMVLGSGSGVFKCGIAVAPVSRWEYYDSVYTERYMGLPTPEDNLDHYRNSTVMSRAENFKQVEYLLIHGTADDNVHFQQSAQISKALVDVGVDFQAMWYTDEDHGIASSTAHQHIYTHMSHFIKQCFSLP

CC(C)[C@H](N)C(=O)N1CCC[C@H]1C(=O)N[C@@H](Cc1ccccc1)C(=O)N[C@@H](Cc1c[nH]c2ccccc12)C(=O)N[C@@H](C)C(=O)O [VPFWA] (H-VPFWA-OH; N-terminus and C-terminus assumed)
IC50 (DPP-IV [1]): 251 ± 12.8 µM | survival rates of Caco-2 cells (Caco-2 cells [2]): 76.03 ± 1.08% | passage through the Caco-2 cell monolayer (Caco-2 cell monolayer; AP to BL): pass through the Caco-2 cell monolayer intact | chromatographic peak in the BL-side samples (Caco-2 cell monolayer; RP-HPLC): smallest peak | IC50 (DPP-IV [3]): 325 ± 8.4 µM

LDATDMVALVG
damage to cell viability of Caco-2 cells (Caco-2 cells [4]): least damage to cell viability

LPQNIPPL
glucose metabolism (glucose metabolism): improved glucose metabolism | plasma insulin levels (glucose metabolism): significantly reduced plasma insulin levels

SPVAEVPFLR
damage to cell viability of Caco-2 cells (Caco-2 cells [4]): least damage to cell viability
